Common to all, as to format: functional
For one assay, the system named is RPMI-8226. In words: Cytotoxicity against human RPMI8226 cells assessed as cell growth at 0.01 uM after 48 hrs by sulforhodamine B assay. Conditions: RPMI-8226, 48 h, read-out: Activity. In general terms: Sulforhodamine B stains cellular protein and so reports cell mass.
Another assay has as its system SK-OV-3. Description: Cytotoxicity against human SKOV3 cells assessed as cell growth at 0.1 uM after 48 hrs by sulforhodamine B assay. Conditions: SK-OV-3, 48 h, read-out: Activity.
In a further assay the test system is NCI-H23. In words: Cytotoxicity against human NCI-H23 cells assessed as cell growth at 0.01 uM after 48 hrs by sulforhodamine B assay. Conditions: NCI-H23, 48 h, read-out: Activity.
A further assay concerns SK-MEL-28. Description: Cytotoxicity against human SK-MEL-28 cells assessed as cell growth at 0.01 uM after 48 hrs by sulforhodamine B assay. Particulars: SK-MEL-28, 48 h, read-out: Activity.
The next assay has as its system HOP-62. Description: Cytotoxicity against human HOP62 cells assessed as cell growth at 0.1 uM after 48 hrs by sulforhodamine B assay. Conditions: HOP-62, 48 h, read-out: Activity. In short, it runs like this: (§1)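 Five-dose NCI panel run at 0.01, 0.1, 1, 10 and 100 µM. Cells were in RPMI 1640 with 5% FBS and 2 mM L-glutamine, seeded at 5000–40,000 cells/well and pre-incubated 24 h. Drug was diluted from a DMSO stock into medium with 50 µg/ml gentamicin. Exposure was 48 h at 37 °C, 5% CO2. Cells were fixed with cold TCA and stained with 0.4% SRB, read at 515 nm. Percent growth came from time-zero, control and test absorbances.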

The next assay has as its system CCRF-CEM. Description: Cytotoxicity against human CCRF-CEM cells assessed as cell growth at 100 uM after 48 hrs by sulforhodamine B assay. Particulars: read-out: Activity. In short, it runs like this: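 CCRF-CEM suspension leukemia cells in RPMI 1640 with 5% FBS and 2 mM L-glutamine, plated 24 h before dosing. Five concentrations (0.01–100 µM) were applied from a DMSO stock for 48 h at 37 °C. Settled cells were fixed with 80% TCA (final 16%) and stained with SRB, with read-out at 515 nm. Percent growth was derived from time-zero and control absorbances.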

Another assay relates to U-251. In words: Cytotoxicity against human U251 cells assessed as cell growth at 10 '-5 M after 48 hrs by sulforhodamine B assay. Conditions: U-251, 48 h, read-out: Activity.
The test system of a further assay is PC-3. In words: Cytotoxicity against human PC3 cells assessed as cell growth at 10 '-5 M after 48 hrs by sulforhodamine B assay. Particulars: PC-3, 48 h, read-out: Activity.
In assay [1] the test system is MDA-MB-435. Description: Cytotoxicity against human MDA-MB-435 cells assessed as cell growth at 1 uM after 48 hrs by sulforhodamine B assay. Conditions: MDA-MB-435, 48 h, read-out: Activity.
Assay [2] deals with MDA-MB-435. In words: Growth inhibition of human MDA-MB-435 cells after 48 hrs by sulforhodamine B assay. Conditions: MDA-MB-435, 48 h; for CC50: read-out: LC50 (the source's name). In short, it runs like this:
(§2)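 Adherent NCI-60 lines were grown in RPMI 1640 with 5% FBS and 2 mM L-glutamine, plated at 5000–40,000 cells/well and preincubated 24 h. They were then exposed to five concentrations (0.01–100 µM, from a DMSO stock) for 48 h at 37 °C, 5% CO2. Cells were fixed with cold TCA (10% final, 60 min, 4 °C) and stained with 0.4% SRB. Dye was solubilized in 10 mM Tris base and A515 read. GI50 was derived from time-zero, control and treated absorbances.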

In the next assay the test system is SNB-75. In words: Cytotoxicity against human SNB75 cells assessed as cell growth at 10 uM after 48 hrs by sulforhodamine B assay. Particulars: SNB-75, 48 h, read-out: Activity.
Another assay relates to OVCAR-8. Description: Cytotoxicity against human OVCAR8 cells assessed as cell growth at 0.01 uM after 48 hrs by sulforhodamine B assay. Conditions: OVCAR-8, 48 h, read-out: Activity.
A further assay concerns HCT-116. In words: Cytotoxicity against human HCT116 cells assessed as cell growth at 10 uM after 48 hrs by sulforhodamine B assay. Conditions: HCT-116, 48 h, read-out: Activity. In short, it runs like this:
as §1

For the next assay, the system named is SW-620. In words: Cytotoxicity against human SW620 cells assessed as cell growth at 100 uM after 48 hrs by sulforhodamine B assay. Conditions: SW-620, 48 h, read-out: Activity.
The test system of a further assay is COLO 205. In words: Cytotoxicity against human COLO205 cells assessed as cell growth at 1 uM after 48 hrs by sulforhodamine B assay. Particulars: COLO 205, 48 h, read-out: Activity. Summed up: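 NCI-60 five-dose screen. Cells were grown in RPMI 1640 with 5% FBS and 2 mM L-glutamine and preincubated 24 h. Compound (DMSO stock) was tested at 0.01, 0.1, 1, 10 and 100 µM for 48 h at 37 °C. Cells were fixed in situ with cold TCA (final 10%) and stained with 0.4% SRB. A515 was read, and percent growth was calculated against time-zero and control plates.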

For assay [3], the system named is NCI-H226. In words: Cytotoxicity against human NCI-H226 cells assessed as cell growth at 0.1 uM after 48 hrs by sulforhodamine B assay. Conditions: NCI-H226, 48 h, read-out: Activity.
Assay [4] concerns NCI-H226. In words: Cytotoxicity against human NCI-H226 cells assessed as cell growth at 10 uM after 48 hrs by sulforhodamine B assay. Particulars: NCI-H226, 48 h, read-out: Activity.
In another assay the test system is HOP-92. In words: Growth inhibition of human HOP92 cells after 48 hrs by sulforhodamine B assay. Conditions: HOP-92, 48 h. Summed up: as §2
Assay [5] relates to NCI-H226. In words: Cytotoxicity against human NCI-H226 cells assessed as cell growth at 100 uM after 48 hrs by sulforhodamine B assay. Particulars: NCI-H226, 48 h, read-out: Activity.
The test system of assay [6] is NCI-H226. In words: Cytotoxicity against human NCI-H226 cells assessed as cell growth at 1 uM after 48 hrs by sulforhodamine B assay. Particulars: NCI-H226, 48 h, read-out: Activity.

The source of these data is ChEMBL document CHEMBL2040734, “Benzothiazoles: search for anticancer agents” (2012).

Consider `Cc1ccc2nc(Nc3c(C)cccc3C)sc2c1`, for which the growth at 0.01 µM with RPMI-8226 turned out to be 101%; with NCI-H23, 94%; in the assay with SK-MEL-28, 94%; with OVCAR-8 it was 103%. The growth at 0.1 µM in the assay with SK-OV-3 turned out to be 104%; with HOP-62, 98%. Also, the growth at 100 µM in the assay on CCRF-CEM is 83%; in the assay with SW-620 it was 45%. For the same molecule, the growth at 10 µM in the assay with U-251 came to 34%; with PC-3, 40.4%; with SNB-75, 36%; with HCT-116, 21%. Moreover, the growth at 1 µM is -8% with MDA-MB-435 [1] and 82% in the assay on COLO 205. The GI50 (usually the concentration that inhibits growth by half) in the assay with MDA-MB-435 [2] was determined as 242 nM. Also, the TGI (usually the concentration giving total growth inhibition) with MDA-MB-435 [2] is 822 nM. Also, the CC50 in the assay with MDA-MB-435 [2] was > 100000 nM.
Regarding `Clc1cccc(Cl)c1Nc1nc2cccc(Cl)c2s1`, the growth at 0.01 µM was found to be 103% in the assay on RPMI-8226, 95% in the assay on NCI-H23, 93% in the assay with SK-MEL-28 and 101% in the assay on OVCAR-8. Moreover, the growth at 0.1 µM was 99% in the assay with SK-OV-3, 96% in the assay with HOP-62 and 45% in the assay with NCI-H226 [3]. For the same molecule, the growth at 100 µM in the assay on CCRF-CEM was -12%; in the assay on NCI-H226 [5], -72%; in the assay on SW-620, -82%. The growth at 10 µM is 4.1% with PC-3, -83% with NCI-H226 [4], -32% in the assay on SNB-75 and -98% in the assay with HCT-116. For the same molecule, the growth at 1 µM was 46% in the assay with MDA-MB-435 [1], -9% in the assay with NCI-H226 [6] and 74% in the assay on COLO 205. The GI50 turned out to be 813 nM with MDA-MB-435 [2] and 71.8 nM in the assay on HOP-92. The TGI in the assay with MDA-MB-435 [2] is 2380 nM; with HOP-92, 690 nM. Further, the CC50 in the assay on MDA-MB-435 [2] worked out at 6050 nM; in the assay on HOP-92 (read-out: LC50 (the source's name)) it was 3610 nM.
